This is an account of results in ChEMBL document CHEMBL3244323, “[1-Penicillamine,2-leucine]oxytocin. Synthesis and pharmacological and conformational studies of a potent peptide hormone inhibitor” (J Med Chem, 1979).

The target in assay [1] is T1, Oxytocin receptor (Rattus norvegicus, UniProt P70536).
T1 sequence (P70536 whole entry): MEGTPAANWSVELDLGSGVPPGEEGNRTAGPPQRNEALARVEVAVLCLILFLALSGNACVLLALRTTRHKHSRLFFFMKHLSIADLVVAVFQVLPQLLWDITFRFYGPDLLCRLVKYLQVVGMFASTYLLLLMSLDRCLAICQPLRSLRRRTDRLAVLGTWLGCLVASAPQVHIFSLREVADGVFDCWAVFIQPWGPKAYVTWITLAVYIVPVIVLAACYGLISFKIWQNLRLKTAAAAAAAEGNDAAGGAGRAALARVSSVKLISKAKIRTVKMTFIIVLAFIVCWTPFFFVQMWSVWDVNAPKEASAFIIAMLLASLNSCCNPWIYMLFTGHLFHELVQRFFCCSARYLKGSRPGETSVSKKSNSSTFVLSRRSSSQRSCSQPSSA
As to the kind of experiment: Antagonist activity at oxytocin receptor in rat assessed as inhibition of agonist-induced oxytocic response. To be noted: read-out: pA2 (converted). The procedure, abridged: (§1)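 Isolated uteri from rats in natural estrus, suspended in Mg-free van Dyke-Hasting's solution with isotonic contraction recording, bath 30 °C. Antagonism of oxytocin was analysed by the Schild method. pA2 is the negative log of the average molar antagonist concentration that reduces the response to 2x units of oxytocin to the response to x units.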

Assay [2] deals with T2, Oxytocin receptor (Homo sapiens, UniProt P30559).
T2 sequence (P30559 whole entry): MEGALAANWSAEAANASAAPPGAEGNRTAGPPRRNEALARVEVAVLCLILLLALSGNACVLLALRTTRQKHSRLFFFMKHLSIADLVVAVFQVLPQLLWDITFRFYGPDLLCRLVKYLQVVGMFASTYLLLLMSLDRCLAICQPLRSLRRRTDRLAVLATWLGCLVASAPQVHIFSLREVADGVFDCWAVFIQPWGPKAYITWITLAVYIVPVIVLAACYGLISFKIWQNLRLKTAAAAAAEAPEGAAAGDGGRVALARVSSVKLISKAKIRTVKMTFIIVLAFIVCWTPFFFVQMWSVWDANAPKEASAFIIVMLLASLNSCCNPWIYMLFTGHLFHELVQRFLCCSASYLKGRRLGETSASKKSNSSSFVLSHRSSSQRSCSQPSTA
Description: Antagonist activity at oxytocin receptor (unknown origin) assessed as inhibition of agonist-induced oxytocic response. The conditions noted are these: read-out: pA2 (converted). The procedure, abridged:
as §1

Assay [3] has as its target T3, Oxytocin receptor (Homo sapiens) (UniProt P30559).
T3 sequence (whole entry): T2 sequence (P30559 whole entry)
As to the kind of experiment: Agonist activity at oxytocin receptor (unknown origin).

For assay [4], the target named is T4, Oxytocin receptor (Mus musculus) (UniProt P97926).
T4 sequence (whole entry): T1 sequence (P70536 whole entry) with V11I, E23A, R27L, Q33R, G159A, A169V, N245S, F344L, V361I
Description: Antagonist activity at oxytocin receptor in mouse mammary gland tissue assessed as inhibition of oxytocin-induced milk ejection at 7.5X10'-6 M by spectrophotometry. Put shortly:
(§2)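 Mouse mammary gland tissue was incubated in vitro with oxytocin alone, or with oxytocin plus antagonist at up to 10^-5 M. Released milk was measured spectrophotometrically as absorbance. Values are mean ± SE from tissue of four mice.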

The target in assay [5] is T1, Oxytocin receptor. Description: Antagonist activity at oxytocin receptor in isolated rat uterus assessed as inhibition of oxytocin-induced oxytocic response. To be noted: read-out: pA2 (converted). The procedure, abridged: as §1
Assay [6] deals with T5, Oxytocin receptor (Rattus norvegicus) (UniProt P70536).
T5 sequence (whole entry): T1 sequence (P70536 whole entry)
As to the kind of experiment: Antagonist activity at oxytocin receptor in isolated rat uterus assessed as inhibition of oxytocin-induced oxytocic response at 20:1 compound to oxytocin ratio pretreated up to 90 secs prior to oxytocin addition.

Assay [7] has as its target T5, Oxytocin receptor (Rattus norvegicus). Description: Antagonist activity at oxytocin receptor in isolated rat uterus assessed as inhibition of oxytocin-induced oxytocic response at 20:1 compound to oxytocin ratio pretreated for 10 to 20 secs prior to oxytocin addition. The conditions noted are these: concentration not given here.
For assay [8] the target is unchanged. Description: Antagonist activity at oxytocin receptor in isolated rat uterus assessed as inhibition of oxytocin-induced oxytocic response at 20:1 compound to oxytocin ratio followed by compound washout.
Assay [9] has the same target. Description: Antagonist activity at oxytocin receptor in isolated rat uterus assessed as incidence of regular phasic contractions of uterus at 0.25 ug/ml.
For assay [10] the target is unchanged. As to the kind of experiment: Antagonist activity at oxytocin receptor in isolated rat uterus assessed as inhibition of oxytocic response at 0.25 ug/ml pretreated for 30 secs prior to oxytocin addition relative to control.
Assay [11] has the same target. Description: Antagonist activity at oxytocin receptor in isolated rat uterus assessed as reduction of subsequent contractions at 0.25 ug/ml measured during 10 mins interval of compound dosing.
The target is the same in assay [12]. As to the kind of experiment: Antagonist activity at oxytocin receptor in isolated rat uterus assessed as inhibition of oxytocic response at 0.25 ug/ml added simultaneously with oxytocin.
The target is the same in assay [13]. As to the kind of experiment: Antagonist activity at oxytocin receptor in isolated rat uterus assessed as incidence of regular phasic contractions of uterus at 0.25 ug/ml measured during 6 mins interval of compound dosing.
Assay [14] has the same target. As to the kind of experiment: Antagonist activity at oxytocin receptor in isolated rat uterus assessed as inhibition of oxytocin-induced contractions at 0.25 ug/ml dosed at the peak of first contraction measured during 10 mins interval of compound dosing.
Assay [15] shares this target. As to the kind of experiment: Antagonist activity at oxytocin receptor in isolated rat uterus assessed as inhibition of oxytocin-induced oxytocic response at 0.25 ug/ml followed by compound washout.
The target in assay [16] is T4, Oxytocin receptor (Mus musculus). Description: Agonist activity at oxytocin receptor in mouse mammary gland tissue assessed as milk-ejecting activity at 10^-5 M by spectrophotometry.
Assay [17] has the same target. Description: Antagonist activity at oxytocin receptor in mouse mammary gland tissue assessed as inhibition of oxytocin-induced milk ejection by spectrophotometry. Put shortly:
as §2

Residue numbers refer to the chain shown, from its start. The source made the active and inactive calls. No cut-off for these calls is given here. *1 amine or outer side, *2 acyl side, *3 side chain or, on linkers, in order; H or OH if unused. Where a SMILES comes first, the peptide text is derived from it. Bridges are numbered along the chain shown (N, C = ends). [ ]: non-standard residue; d: D form. Tyr(3,5-Br2) = N[C@@H](Cc1cc(Br)c(O)c(Br)c1)C(=O)O; X1 = CCC(CC)(CC(=O)[*:1])S[*:2]; X2 = CC(C)(CC(=O)[*:1])S[*:2]; Pen = CC(C)(S)[C@H](N)C(=O)O

Consider `CC[C@H](C)[C@@H]1NC(=O)[C@H](Cc2ccc(O)cc2)NC(=O)CC(C)(C)SSC[C@@H](C(=O)N2CCC[C@H]2C(=O)N[C@@H](CC(C)C)C(=O)NCC(N)=O)NC(=O)[C@H](CC(N)=O)NC(=O)[C@H]([C@@H](C)O)NC1=O` (YITNCPLG-NH2; linker N-5 via X2), for which the Kb on Oxytocin receptor [1] is 31.6 nM.
Consider `CC[C@H](C)[C@@H]1NC(=O)[C@H](Cc2ccc(O)cc2)NC(=O)[C@@H](N)C(C)(C)SSC[C@@H](C(=O)N2CCC[C@H]2C(=O)N[C@@H](CC(C)C)C(=O)NCC(N)=O)NC(=O)[C@H](CC(N)=O)NC(=O)[C@H](CC(C)C)NC1=O` (H-[Pen]YILNCPLG-NH2; disulfide 1-6), for which the Kb at Oxytocin receptor [2] was 170 nM.
For `CC[C@H](C)[C@@H]1NC(=O)[C@H](CC(C)C)NC(=O)[C@@H](N)CSSC[C@@H](C(=O)N2CCC[C@H]2C(=O)N[C@@H](CC(C)C)C(=O)NCC(N)=O)NC(=O)[C@H](CC(N)=O)NC(=O)[C@H](CCC(N)=O)NC1=O` (H-CLIQNCPLG-NH2; disulfide 1-6), in assay [3], the Activity came out at 0.5 U/mg.
As to `CC[C@H](C)[C@@H]1NC(=O)[C@H](Cc2ccc(O)cc2)NC(=O)CC(CC)(CC)SSC[C@@H](C(=O)N2CCC[C@H]2C(=O)N[C@@H](CC(C)C)C(=O)NCC(N)=O)NC(=O)[C@H](CC(N)=O)NC(=O)[C@H](CCC(N)=O)NC1=O` (YIQNCPLG-NH2; linker N-5 via X1), the Kb at Oxytocin receptor [2] was 57.5 nM.
Turning to `CC[C@H](C)[C@@H]1NC(=O)[C@H](Cc2cc(Br)c(O)c(Br)c2)NC(=O)CCSSC[C@@H](C(=O)N2CCC[C@H]2C(=O)N[C@@H](CC(C)C)C(=O)NCC(N)=O)NC(=O)[C@H](CC(N)=O)NC(=O)[C@H](CCC(N)=O)NC1=O`, on Oxytocin receptor [1], the Kb is 89.1 nM.
As to `CC[C@H](C)[C@@H]1NC(=O)[C@H](Cc2ccc(O)cc2)NC(=O)CCSSCC(C(=O)N2CCC[C@H]2C(=O)N[C@@H](CC(C)C)C(=O)NCC(N)=O)NC(=O)[C@H](CC(N)=O)NC(=O)[C@H](CCC(N)=O)NC1=O` (single isomer, unassigned), in assay [3], the Activity stood at 803 U/mg.
Regarding `CC[C@H](C)[C@@H]1NC(=O)[C@H](CC(C)C)NC(=O)[C@@H](N)C(C)(C)SSC[C@@H](C(=O)N2CCC[C@H]2C(=O)N[C@@H](CC(C)C)C(=O)NCC(N)=O)NC(=O)[C@H](CC(N)=O)NC(=O)[C@H](CCC(N)=O)NC1=O` (H-[Pen]LIQNCPLG-NH2; disulfide 1-6), the inhibition entry in assay [4], in assay [6] and in assay [14] was “Active” each time. The Kb on Oxytocin receptor [5] was 72.4 nM. In addition, the inhibition (as a rule, the relative decrease from the control value, in per cent) in [7] amounted to 50%; in assay [10], 60%. Further, the inhibition result in assay [8], in assay [12], in assay [13] and in assay [15] was “inactive” each time. For the same compound, the result in assay [9] and in assay [16] was inactive. In [11], the outcome was Active.
On to `CC[C@H](C)[C@@H]1NC(=O)[C@H](Cc2ccc(O)cc2)NC(=O)CC(CC)(CC)SSC[C@@H](C(=O)N2CCC[C@H]2C(=O)N[C@@H](CC(C)C)C(=O)NCC(N)=O)NC(=O)[C@H](CC(N)=O)NC(=O)[C@H](CC(C)C)NC1=O` (YILNCPLG-NH2; linker N-5 via X1), for which the Kb at Oxytocin receptor [2] is 95.5 nM.
Take `CC[C@H](C)[C@@H]1NC(=O)[C@H](Cc2ccc(O)cc2)NC(=O)CC(C)(C)SSC[C@@H](C(=O)N2CCC[C@H]2C(=O)N[C@@H](CC(C)C)C(=O)NCC(N)=O)NC(=O)[C@H](CC(N)=O)NC(=O)[C@H](CCC(N)=O)NC1=O` (YIQNCPLG-NH2; linker N-5 via X2): the Kb at Oxytocin receptor [2] was 115 nM.
Consider `CC[C@H](C)[C@@H]1NC(=O)[C@H](Cc2ccc(O)cc2)NC(=O)[C@@H](N)C(C)(C)SSC[C@@H](C(=O)N2CCC[C@H]2C(=O)N[C@@H](CC(C)C)C(=O)NCC(N)=O)NC(=O)[C@H](CC(N)=O)NC(=O)[C@H](CCC(N)=O)NC1=O`, for which the inhibition entry in [17] was “Active”. Besides, the Kb at Oxytocin receptor [2] is 138 nM.
As for `CC[C@H](C)[C@@H]1NC(=O)[C@H](Cc2cc(Br)c(O)c(Br)c2)NC(=O)CC(CC)(CC)SSC[C@@H](C(=O)N2CCC[C@H]2C(=O)N[C@@H](CC(C)C)C(=O)NCC(N)=O)NC(=O)[C@H](CC(N)=O)NC(=O)[C@H](CCC(N)=O)NC1=O` ([Tyr(3,5-Br2)]IQNCPLG-NH2; linker N-5 via X1), the Kb at Oxytocin receptor [1] is 83.2 nM.
